According to ChEMBL document CHEMBL4308919, “Discovery of TD-0212, an Orally Active Dual Pharmacology AT1 Antagonist and Neprilysin Inhibitor (ARNI)” (ACS Med Chem Lett, 2019):

How the values were obtained:
[1] = test system: Rattus norvegicus; assay: In vivo inhibition of NEP in Sprague-Dawley rat assessed as potentiation of ANP-induced elevation of urinary cGMP level at 3 mg/kg, iv treated for 5 mins at 15 mins post 2 doses of angiotensin-2 treatment at 15 minutes apart followed by ANP treatment measured up to 60 mins by EIA relative to control; type: functional
Method in brief: (§1)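 Rat pharmacodynamic assay with intravenous dosing to exclude oral absorption. AT1 antagonism is read in the same animal as inhibition of the angiotensin-II-evoked pressor response. NEP inhibition is read as potentiation of ANP-induced elevation of urinary cGMP output, relative to vehicle.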

[2] = biological target: Neprilysin (Homo sapiens, UniProt P08473); assay: Inhibition of NEP (unknown origin) preincubated for 10 mins followed by fluorogenic substrate addition and measured after 20 mins by fluorescence assay
Neprilysin, sequence (P08473 whole entry): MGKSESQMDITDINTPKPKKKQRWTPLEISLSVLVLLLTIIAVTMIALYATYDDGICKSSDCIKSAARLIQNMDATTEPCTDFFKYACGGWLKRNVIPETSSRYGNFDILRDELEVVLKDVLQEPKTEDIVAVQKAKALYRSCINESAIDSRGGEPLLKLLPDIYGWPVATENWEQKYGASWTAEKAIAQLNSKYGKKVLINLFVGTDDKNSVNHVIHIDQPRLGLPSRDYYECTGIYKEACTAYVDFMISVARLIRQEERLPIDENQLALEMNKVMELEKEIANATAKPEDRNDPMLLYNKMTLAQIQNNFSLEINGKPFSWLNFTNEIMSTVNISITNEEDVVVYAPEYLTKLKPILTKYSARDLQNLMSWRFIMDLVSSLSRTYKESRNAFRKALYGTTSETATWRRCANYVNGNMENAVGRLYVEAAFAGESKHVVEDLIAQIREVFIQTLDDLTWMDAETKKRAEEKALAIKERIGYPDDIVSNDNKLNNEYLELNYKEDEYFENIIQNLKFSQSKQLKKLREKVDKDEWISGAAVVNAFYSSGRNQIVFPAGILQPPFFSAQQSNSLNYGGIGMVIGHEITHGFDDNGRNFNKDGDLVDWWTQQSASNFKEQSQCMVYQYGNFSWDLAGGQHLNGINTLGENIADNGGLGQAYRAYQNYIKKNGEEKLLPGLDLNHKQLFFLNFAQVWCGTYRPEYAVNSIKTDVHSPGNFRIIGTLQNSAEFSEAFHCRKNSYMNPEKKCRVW

[3] = test system: Rattus norvegicus; assay: Antihypertensive activity in DOCA salt-induced CD-1 rat model of hypertension assessed as reduction in blood pressure administered via oral gavage in ascending cumulative doses […] measured up to 24 hrs by telemetry method; type: functional
Method in brief: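 Conscious DOCA-salt hypertensive rats, a low-renin model, dosed orally. Reduction in blood pressure is followed over time. ED10 is the dose giving an average 10% reduction in the 24 h average MAP.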

[4] = biological target: Angiotensin-converting enzyme (Homo sapiens, UniProt P12821); assay: Inhibition of recombinant human ACE using Mca-BK2 as substrate preincubated for 10 mins followed by fluorogenic substrate addition and measured after 20 mins by fluorescence assay
Angiotensin-converting enzyme, sequence (P12821 whole entry): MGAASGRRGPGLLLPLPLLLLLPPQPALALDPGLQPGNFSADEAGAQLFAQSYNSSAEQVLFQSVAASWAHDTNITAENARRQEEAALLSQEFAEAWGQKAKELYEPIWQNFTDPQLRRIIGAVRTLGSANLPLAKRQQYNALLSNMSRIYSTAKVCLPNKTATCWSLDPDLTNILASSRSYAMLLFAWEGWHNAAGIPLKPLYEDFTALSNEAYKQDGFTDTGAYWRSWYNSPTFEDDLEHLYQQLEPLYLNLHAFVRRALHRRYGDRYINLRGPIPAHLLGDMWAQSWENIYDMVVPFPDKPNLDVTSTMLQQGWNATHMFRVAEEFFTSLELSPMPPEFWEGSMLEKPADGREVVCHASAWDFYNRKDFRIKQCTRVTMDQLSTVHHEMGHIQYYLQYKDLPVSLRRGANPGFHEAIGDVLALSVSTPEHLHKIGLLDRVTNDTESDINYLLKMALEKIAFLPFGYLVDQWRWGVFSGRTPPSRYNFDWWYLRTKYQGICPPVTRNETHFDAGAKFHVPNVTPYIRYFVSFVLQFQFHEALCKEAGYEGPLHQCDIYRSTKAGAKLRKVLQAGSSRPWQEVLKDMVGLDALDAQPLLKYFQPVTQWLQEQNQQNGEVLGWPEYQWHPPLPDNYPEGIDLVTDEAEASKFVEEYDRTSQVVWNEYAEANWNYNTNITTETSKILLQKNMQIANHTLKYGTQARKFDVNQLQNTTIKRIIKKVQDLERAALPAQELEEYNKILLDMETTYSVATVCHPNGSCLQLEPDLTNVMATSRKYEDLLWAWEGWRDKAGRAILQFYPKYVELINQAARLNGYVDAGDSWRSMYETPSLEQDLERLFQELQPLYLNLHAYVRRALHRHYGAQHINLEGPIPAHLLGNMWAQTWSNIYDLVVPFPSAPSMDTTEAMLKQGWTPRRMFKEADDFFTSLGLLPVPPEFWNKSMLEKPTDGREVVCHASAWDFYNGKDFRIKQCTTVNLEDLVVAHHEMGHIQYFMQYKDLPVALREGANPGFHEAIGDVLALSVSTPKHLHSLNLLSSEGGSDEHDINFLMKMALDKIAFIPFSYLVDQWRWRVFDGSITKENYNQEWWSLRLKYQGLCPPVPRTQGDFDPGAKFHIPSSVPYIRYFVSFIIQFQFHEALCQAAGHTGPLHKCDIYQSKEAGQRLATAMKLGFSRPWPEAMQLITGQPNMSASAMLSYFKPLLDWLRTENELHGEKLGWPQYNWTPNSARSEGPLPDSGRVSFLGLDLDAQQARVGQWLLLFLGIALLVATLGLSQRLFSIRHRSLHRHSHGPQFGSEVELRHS

[5] = biological target: T1, Type-1 angiotensin II receptor (Homo sapiens, UniProt P30556); assay: Displacement of Europium-labeled angiotensin-2 from human AT1 receptor expressed in CHOK1 cell membranes after 120 mins by DELFIA
T1 sequence (P30556 whole entry): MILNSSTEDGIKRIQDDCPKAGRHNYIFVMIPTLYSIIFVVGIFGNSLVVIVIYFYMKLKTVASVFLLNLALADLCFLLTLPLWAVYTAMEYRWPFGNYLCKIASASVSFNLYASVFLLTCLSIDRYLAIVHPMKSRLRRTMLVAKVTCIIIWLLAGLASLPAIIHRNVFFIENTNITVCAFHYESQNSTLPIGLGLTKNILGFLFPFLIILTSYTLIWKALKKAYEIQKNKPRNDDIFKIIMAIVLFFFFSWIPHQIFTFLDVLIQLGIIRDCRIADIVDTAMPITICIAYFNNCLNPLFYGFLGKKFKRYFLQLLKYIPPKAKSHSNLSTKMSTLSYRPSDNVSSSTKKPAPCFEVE

[6] = test system: Rattus norvegicus; assay: Induction of angioedema in normotensive rat assessed as increase in tracheal plasma extravasation by measuring Evans blue dye leakage into peritracheal tissue at 0.3 to 3 mg/kg, po; type: organism-based; settings: in vivo
Method in brief: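 Rat tracheal plasma extravasation model adapted from Sulpizio et al., used as a surrogate for upper-airway angioedema. Normotensive rats are dosed orally. Read-out is Evans Blue dye leakage into peritracheal tissue, compared with vehicle.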

[7] = test system: Rattus norvegicus; assay: Antihypertensive activity in spontaneously hypertensive rat assessed as reduction in mean arterial pressure administered via oral gavage in […] measured up to 24 hrs by telemetry method; type: functional
Method in brief: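 Conscious spontaneously hypertensive rats, dosed orally. Blood pressure is monitored by telemetry for 24 h after each dose. Sequential escalating doses of 3, 10, 30 and 100 mg/kg are given at 24 h intervals. Efficacy is the peak percent fall in MAP from baseline. Duration is the vehicle-adjusted % change in AUC over 24 h. Statistics: two-way ANOVA with Bonferroni post hoc.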

[8] = test system: Rattus norvegicus; assay: Antihypertensive activity in spontaneously hypertensive rat assessed as reduction in mean arterial pressure administered via oral gavage in ascending cumulative doses […] measured up to 24 hrs in presence of NEP inhibitor candoxatril by telemetry method; type: functional
[9] = species on record: Homo sapiens; assay: Selectivity ratio of Ki for human AT2 receptor to Ki for human AT1 receptor
[10] = biological target: T2, Type-2 angiotensin II receptor (Homo sapiens, UniProt P50052); assay: Displacement of Europium-labeled angiotensin-2 from human AT2 receptor expressed in CHOK1 cell membranes after 120 mins by DELFIA
T2 sequence (P50052 whole entry): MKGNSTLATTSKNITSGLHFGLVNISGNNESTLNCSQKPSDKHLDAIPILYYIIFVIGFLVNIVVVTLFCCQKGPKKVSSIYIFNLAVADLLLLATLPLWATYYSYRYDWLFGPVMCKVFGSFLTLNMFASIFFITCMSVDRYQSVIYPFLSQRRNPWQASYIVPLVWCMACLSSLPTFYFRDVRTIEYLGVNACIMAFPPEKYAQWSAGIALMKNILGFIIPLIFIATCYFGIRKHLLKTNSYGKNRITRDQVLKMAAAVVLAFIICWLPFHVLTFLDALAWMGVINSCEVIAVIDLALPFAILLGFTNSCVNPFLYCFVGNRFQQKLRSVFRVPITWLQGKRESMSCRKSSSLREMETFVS

[11] = biological target: T3, Type-1 angiotensin II receptor (Homo sapiens) (UniProt P30556); assay: Antagonist activity at AT1 receptor (unknown origin) by inositol phosphate accumulation assay relative to control; type: functional
T3 sequence (whole entry): T1 sequence (P30556 whole entry)

[12] = biological target: aminopeptidase P (Xaa-Pro aminopeptidase, Homo sapiens); assay: Inhibition of APP (unknown origin)
[13] = species on record: Homo sapiens; assay: Selectivity ratio of IC50 for recombinant human ECE1 to IC50 for recombinant human NEP
[14] = biological target: T4, Endothelin-converting enzyme 1 (Homo sapiens, UniProt P42892); assay: Inhibition of recombinant human ECE1
T4 sequence (P42892 whole entry): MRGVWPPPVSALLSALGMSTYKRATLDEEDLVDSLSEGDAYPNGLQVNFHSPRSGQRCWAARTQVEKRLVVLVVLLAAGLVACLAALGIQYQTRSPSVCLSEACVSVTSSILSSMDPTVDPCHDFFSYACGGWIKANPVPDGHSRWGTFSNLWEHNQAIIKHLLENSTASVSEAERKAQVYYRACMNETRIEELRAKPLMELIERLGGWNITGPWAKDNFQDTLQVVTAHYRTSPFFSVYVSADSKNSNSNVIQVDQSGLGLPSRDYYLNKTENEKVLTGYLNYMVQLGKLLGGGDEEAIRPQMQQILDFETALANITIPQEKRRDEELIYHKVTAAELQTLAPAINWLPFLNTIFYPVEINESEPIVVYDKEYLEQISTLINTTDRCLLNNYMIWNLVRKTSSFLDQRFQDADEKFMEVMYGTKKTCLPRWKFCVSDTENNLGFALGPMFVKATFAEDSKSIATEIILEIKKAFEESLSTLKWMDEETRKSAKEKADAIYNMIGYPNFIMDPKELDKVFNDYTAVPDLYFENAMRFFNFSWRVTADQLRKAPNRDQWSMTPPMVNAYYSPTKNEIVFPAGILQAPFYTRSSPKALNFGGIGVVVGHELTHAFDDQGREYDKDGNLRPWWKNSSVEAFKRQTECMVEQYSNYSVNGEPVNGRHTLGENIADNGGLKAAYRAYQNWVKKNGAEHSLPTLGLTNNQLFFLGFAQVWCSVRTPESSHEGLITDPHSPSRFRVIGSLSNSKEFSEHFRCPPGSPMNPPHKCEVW

[15] = test system: Rattus norvegicus; assay: In vivo antagonist activity at AT1 receptor in Sprague-Dawley rat assessed as inhibition of angiotensin-2-induced pressor response at 3 mg/kg, iv treated for 5 mins at 15 mins post 2 doses of angiotensin-2 treatment at 15 minutes apart followed by ANP treatment and subsequent angiotensin-2 re-challenge after 60 mins relative to control; type: functional; method in brief: as §1

Structure (SMILES)	fold change (FC) [1]	IC50 [2] [nM]	ED10 [3] [mg/kg]	IC50 [4] [nM]	Ki [5] [nM]	Activity [6]	Activity [7]	ED10 [7] [mg/kg]	ED10 [8] [mg/kg]	Ratio Ki [9]	Ki [10] [nM]	% IP accumulation [11] [%]	IC50 [12] [nM]	Ratio IC50 [13]	IC50 [14] [nM]	inhibition in vivo at 3 mg/kg [15] [%]	Activity [3]
O=C(N[C@H]1CCS[C@H]2CCC[C@@H](C(=O)O)N2C1=O)[C@@H](S)Cc1ccccc1 [OMAPATRILAT]	5.3	0.2	66	0.1	> 10000	Non-Toxic	Dose-dependent effect	15									
CCCCC(=O)N(Cc1ccc(-c2ccccc2-c2nnn[nH]2)cc1)[C@H](C(=O)O)C(C)C							Dose-dependent effect	17	15								
CCOc1nc(CC)c(CNC(=O)[C@@H](S)CC(C)C)n1Cc1ccc(-c2ccccc2C(=O)O)cc1F	3.5		44	> 10000	1.26		Dose-dependent effect	13		2000	2510	< 5	> 10000	120	79.4	76	Dose-dependent effect
